pKi: −log10 of the molar value.

This passage reports Ki and Selectivity results from ChEMBL document CHEMBL1125192, “Analogues of the 5-HT1A serotonin antagonist 1-(2-methoxyphenyl)-4-[4-(2-phthalimido)butyl]piperazine with reduced alpha 1-adrenergic affinity” (J Med Chem, 1991).

Test [1] deals with Serotonin 2 (5-HT2) receptor (Rattus norvegicus, UniProt P30994+P08909+P14842). Description: Binding affinity towards 5-hydroxytryptamine 2 receptor using [3H]DOB as. It is filed as protein assay. In outline:
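[3H]DOB at 0.4 nM on 15 mg homogenized rat frontal cortex; nonspecific binding set with 1 μM cinanserin.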

For a further test, the target named is D(2) dopamine receptor (Bos taurus, UniProt P20288). Description: Binding affinity towards D2-dopaminergic receptor using [3H]NMSP as radioligand. In outline:
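Calf caudate (2 mg) with 1 nM [3H]NMSP in 140 mM NaCl; nonspecific binding defined by 10 μM sulpiride.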

Test [2] concerns the target T1, Adrenergic receptor alpha-1 (Rattus norvegicus, UniProt P15823+P23944+P43140).
T1 sequence (P15823 whole entry): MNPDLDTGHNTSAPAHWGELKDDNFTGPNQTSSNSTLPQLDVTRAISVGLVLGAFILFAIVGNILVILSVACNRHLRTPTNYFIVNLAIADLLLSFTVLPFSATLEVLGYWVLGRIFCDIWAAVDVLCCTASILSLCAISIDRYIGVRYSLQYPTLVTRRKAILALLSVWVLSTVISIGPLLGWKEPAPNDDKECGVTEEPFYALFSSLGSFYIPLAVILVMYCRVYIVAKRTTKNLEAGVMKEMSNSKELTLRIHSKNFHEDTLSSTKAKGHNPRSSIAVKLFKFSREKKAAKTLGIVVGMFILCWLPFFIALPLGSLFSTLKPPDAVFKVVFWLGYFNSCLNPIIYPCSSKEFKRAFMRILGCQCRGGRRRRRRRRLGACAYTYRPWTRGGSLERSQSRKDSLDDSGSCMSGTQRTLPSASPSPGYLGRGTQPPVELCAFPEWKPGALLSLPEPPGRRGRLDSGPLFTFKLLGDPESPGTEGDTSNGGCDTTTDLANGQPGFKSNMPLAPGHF
T1 sequence (P23944 whole entry): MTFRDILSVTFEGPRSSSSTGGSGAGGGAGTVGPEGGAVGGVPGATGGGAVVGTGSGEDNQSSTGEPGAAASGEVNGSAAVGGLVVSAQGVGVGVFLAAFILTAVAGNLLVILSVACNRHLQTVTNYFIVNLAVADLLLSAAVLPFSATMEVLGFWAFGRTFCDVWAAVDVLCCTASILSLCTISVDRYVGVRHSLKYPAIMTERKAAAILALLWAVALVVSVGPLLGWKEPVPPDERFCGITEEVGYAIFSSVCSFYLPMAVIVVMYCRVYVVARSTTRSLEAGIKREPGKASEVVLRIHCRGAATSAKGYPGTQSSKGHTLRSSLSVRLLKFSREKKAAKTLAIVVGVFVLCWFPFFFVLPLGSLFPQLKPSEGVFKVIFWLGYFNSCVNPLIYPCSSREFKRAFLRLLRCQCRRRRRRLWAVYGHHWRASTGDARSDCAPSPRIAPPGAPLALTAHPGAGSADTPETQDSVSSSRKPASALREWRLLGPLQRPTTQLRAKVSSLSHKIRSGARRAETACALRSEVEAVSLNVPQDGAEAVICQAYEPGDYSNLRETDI
T1 sequence (P43140 whole entry): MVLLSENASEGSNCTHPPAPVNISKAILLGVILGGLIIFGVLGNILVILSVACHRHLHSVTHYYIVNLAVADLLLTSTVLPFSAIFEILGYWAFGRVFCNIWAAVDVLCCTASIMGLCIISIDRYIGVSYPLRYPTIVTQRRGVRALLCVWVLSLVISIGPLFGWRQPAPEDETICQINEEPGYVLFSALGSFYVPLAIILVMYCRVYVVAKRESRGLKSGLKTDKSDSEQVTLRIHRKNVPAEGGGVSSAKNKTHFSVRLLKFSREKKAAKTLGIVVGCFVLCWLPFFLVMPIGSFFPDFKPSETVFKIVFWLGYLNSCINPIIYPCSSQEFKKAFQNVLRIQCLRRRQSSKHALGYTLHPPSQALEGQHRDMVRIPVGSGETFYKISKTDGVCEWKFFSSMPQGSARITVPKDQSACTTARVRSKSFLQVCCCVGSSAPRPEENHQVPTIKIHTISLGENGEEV
In words: Binding affinity towards alpha-1 adrenergic receptor of rat frontal cortex using [3H]- WB- 4101 as a radioligand. The test is classed as tissue-based.

For test [3], the target named is 5-hydroxytryptamine receptor 1B (Rattus norvegicus, UniProt P28564). In words: Binding affinity towards 5-hydroxytryptamine 1B receptor using [3H]5-HT as radioligand.
For a further test, the target named is D(1A) dopamine receptor (Rattus norvegicus, UniProt P18901). In words: Binding affinity towards Dopamine receptor D1 using [3H]SCH-23390 as radioligand. The gist of the method:
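Homogenized rat striatum (2 mg), 1 nM [3H]SCH-23390 with 20 nM ketanserin added; 1 μM SCH-23390 defined nonspecific binding.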

Test [4] addresses T2, 5-hydroxytryptamine receptor 1A (Rattus norvegicus, UniProt P19327).
T2 sequence (P19327 whole entry): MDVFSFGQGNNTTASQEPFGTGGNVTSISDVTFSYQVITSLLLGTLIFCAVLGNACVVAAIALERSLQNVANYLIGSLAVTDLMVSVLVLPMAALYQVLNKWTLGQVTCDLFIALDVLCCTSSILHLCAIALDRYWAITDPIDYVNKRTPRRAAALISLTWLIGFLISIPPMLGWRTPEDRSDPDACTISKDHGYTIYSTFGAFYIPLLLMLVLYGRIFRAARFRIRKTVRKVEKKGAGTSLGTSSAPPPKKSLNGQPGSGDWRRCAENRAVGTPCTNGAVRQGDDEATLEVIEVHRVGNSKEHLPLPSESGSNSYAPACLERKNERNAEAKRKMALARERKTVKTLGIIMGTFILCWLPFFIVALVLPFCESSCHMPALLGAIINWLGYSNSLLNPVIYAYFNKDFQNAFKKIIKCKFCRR
In words: Binding affinity towards 5-hydroxytryptamine 1A receptor of rat hippocampus using [3H]-8-hydroxy-2-(di-n-propylamine) tetralin (8-OH-DPAT) as a radioligand. It is filed as tissue-based.

Another test has as its target Adrenergic receptor beta (Rattus norvegicus, UniProt P18090+P10608+P26255). Description: Binding affinity towards beta adrenergic receptor using [3H]DHA as radioligand. It is filed as protein assay. The gist of the method:
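Homogenized rat frontal cortex (5 mg) labelled with 1 nM [3H]DHA; 1 μM propranolol for nonspecific binding.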

For test [5], the target named is T3, 5-hydroxytryptamine receptor 2C (Rattus norvegicus, UniProt P08909).
T3 sequence (P08909 whole entry): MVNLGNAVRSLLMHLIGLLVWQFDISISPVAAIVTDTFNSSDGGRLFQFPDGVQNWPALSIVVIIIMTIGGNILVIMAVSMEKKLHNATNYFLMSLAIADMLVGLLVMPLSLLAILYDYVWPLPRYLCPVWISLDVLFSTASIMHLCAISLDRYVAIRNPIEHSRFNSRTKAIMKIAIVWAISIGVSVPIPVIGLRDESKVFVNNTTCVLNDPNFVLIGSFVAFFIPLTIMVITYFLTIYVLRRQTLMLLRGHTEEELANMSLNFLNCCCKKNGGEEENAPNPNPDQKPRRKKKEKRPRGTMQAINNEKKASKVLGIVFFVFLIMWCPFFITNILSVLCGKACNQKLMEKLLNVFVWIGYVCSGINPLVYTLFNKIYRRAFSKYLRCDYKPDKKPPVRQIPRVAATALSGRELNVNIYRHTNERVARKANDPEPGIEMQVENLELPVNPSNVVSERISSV
In words: Binding affinity towards 5-hydroxytryptamine 1C receptor using [3H]mesulergine as radioligand. In outline:
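Homogenized rat frontal cortex (10 mg) with 1.0 nM [3H]mesulergine plus 10 nM spiperone; 10 μM 5-HT defined nonspecific binding.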

In test [6] the target is Serotonin 1a (5-HT1a) receptor/Adrenergic receptor alpha-1 (Rattus norvegicus) (UniProt P15823+P23944+P43140+P19327). Description: Ratio of Ki value for alpha-1 receptor to that of 5-HT1A receptor. The test is classed as protein assay. In outline: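 Ratio of two radioligand binding Ki values. 5-HT1A binding used 0.1 nM [3H]-8-OH-DPAT with rat hippocampal homogenate (6 mg), and 10 μM 8-OH-DPAT defined nonspecific binding. α1-adrenergic binding used 1.0 nM [3H]WB4101 plus 100 nM 8-OH-DPAT with rat frontal cortex (10 mg), and 1 μM prazosin defined nonspecific binding.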

Chain of D(2) dopamine receptor (P20288 whole entry): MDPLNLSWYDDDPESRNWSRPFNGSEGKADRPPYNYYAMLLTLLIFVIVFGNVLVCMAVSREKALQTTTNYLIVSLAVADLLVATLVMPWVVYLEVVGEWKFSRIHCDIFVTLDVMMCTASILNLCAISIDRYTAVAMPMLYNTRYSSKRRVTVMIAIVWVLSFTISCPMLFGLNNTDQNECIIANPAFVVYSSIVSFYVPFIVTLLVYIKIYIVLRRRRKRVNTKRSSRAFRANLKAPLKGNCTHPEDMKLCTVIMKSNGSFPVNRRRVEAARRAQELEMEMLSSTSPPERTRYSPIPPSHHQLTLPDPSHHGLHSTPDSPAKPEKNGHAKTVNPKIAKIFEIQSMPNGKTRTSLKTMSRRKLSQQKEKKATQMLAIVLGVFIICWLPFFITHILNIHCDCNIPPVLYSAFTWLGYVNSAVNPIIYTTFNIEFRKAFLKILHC
Chain of 5-hydroxytryptamine receptor 1B (P28564 whole entry): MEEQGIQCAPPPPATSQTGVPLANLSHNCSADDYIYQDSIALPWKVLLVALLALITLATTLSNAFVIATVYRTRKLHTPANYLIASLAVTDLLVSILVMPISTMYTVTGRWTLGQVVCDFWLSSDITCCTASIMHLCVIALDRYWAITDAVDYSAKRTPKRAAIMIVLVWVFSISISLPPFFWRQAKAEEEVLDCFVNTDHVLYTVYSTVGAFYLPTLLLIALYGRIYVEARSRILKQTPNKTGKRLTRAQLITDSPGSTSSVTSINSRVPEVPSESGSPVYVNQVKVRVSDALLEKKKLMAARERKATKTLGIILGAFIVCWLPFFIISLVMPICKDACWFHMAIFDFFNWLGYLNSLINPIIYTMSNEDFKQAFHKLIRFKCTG
Chain of D(1A) dopamine receptor (P18901 whole entry): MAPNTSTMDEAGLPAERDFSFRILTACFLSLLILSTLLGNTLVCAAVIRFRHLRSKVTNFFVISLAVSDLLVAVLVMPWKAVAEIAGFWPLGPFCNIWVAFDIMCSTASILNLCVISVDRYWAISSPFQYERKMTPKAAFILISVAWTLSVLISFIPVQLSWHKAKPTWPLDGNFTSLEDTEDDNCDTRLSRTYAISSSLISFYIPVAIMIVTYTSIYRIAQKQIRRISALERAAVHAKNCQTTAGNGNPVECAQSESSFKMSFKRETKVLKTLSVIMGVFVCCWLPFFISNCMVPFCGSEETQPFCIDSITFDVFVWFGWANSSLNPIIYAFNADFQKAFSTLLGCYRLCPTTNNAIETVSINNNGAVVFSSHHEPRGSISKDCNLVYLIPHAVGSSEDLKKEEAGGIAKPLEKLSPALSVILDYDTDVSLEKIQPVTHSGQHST

For the compound `COc1ccccc1N1CCN(CCCCNC(=O)C23C[C@H]4C[C@@H](C2)C[C@@H](C3)C4)CC1`, the Ki in test [1] is given as 34 nM; in test [2], 64 nM; on Adrenergic receptor beta, 1020 nM. For the same compound, the pKi at D(2) dopamine receptor was 8.57; in [3], 6.05; on D(1A) dopamine receptor, < 6.00; in [4], 9.40; in [5], 6.65.
As for `O=C1c2ccccc2C(=O)N1CCCCN1CCN(c2ccc([N+](=O)[O-])cc2)CC1`, the Ki in test [2] was determined as 378 nM. For the same compound, the pKi in [4] is 6.00. For the same compound, the Selectivity in test [6] was determined as 0.4.
On to `COc1ccccc1N1CCN(CCCCNC(=O)c2ccc([N+](=O)[O-])cc2)CC1`, for which, in [2], the Ki was 14 nM. The same compound had a pKi in test [4] of 8.36. Moreover, the Selectivity in [6] stood at 3.
Consider `COc1ccccc1N1CCN(CCCCNC(=O)c2ccc(N)cc2)CC1`, for which the Ki in test [2] is 23 nM. Also, the pKi in [4] was 8.20. Further, the Selectivity in test [6] came out at 4.
For the compound `O=C1c2ccccc2C(=O)N1CCCCN1CCN(c2cccc3ccccc23)CC1`, the Ki in test [2] was found to be 22 nM. The Selectivity in test [6] came to 22.
Take `O=C1c2ccccc2C(=O)N1CCCCN1CCN(c2ccccc2[N+](=O)[O-])CC1`: the Ki in test [2] worked out at 25 nM. For the same compound, the pKi in test [4] is 8.40. Besides, the Selectivity in test [6] was determined as 6.
`COc1ccccc1N1CCN(CCCCNC(=O)c2ccc(O)cc2)CC1` yielded an inhibition constant (Ki) in [2] of 17 nM. This compound showed a pKi in test [4] of 8.27. Moreover, the Selectivity in test [6] is 3.
As to `CCCCC(=O)NCCCCN1CCN(c2ccccc2OC)CC1`, in test [2], the inhibitory constant (Ki) is recorded as 84 nM. In [4], this compound gave a pKi of 8.12. The Selectivity in [6] came to 11.
As for `COc1ccc(OC)c(N2CCN(CCCCN3C(=O)c4ccccc4C3=O)CC2)c1`, the Ki in test [2] was determined as 15 nM. Also, the pKi in [4] is 7.66. The Selectivity in [6] came to 0.7.
On the same counts, the results for `COc1ccccc1N1CCN(CCCCNC(=O)c2ccc(I)cc2)CC1` are 15 nM, 8.40 and 4.
Take `COc1ccccc1N1CCN(CCCCNC(=O)c2ccc(Cl)c(Cl)c2)CC1`: the inhibition constant Ki in [2] is given as 21 nM. For the same compound, in test [4], the pKi is 8.70. In test [6], the Selectivity came to 11.
On the same counts, the results for `COc1ccccc1N1CCN(CCCCNC(=O)c2ccc(Cl)cc2)CC1` are 23 nM, 8.44 and 6.
For `CC(=O)Nc1ccc(N2CCN(CCCCN3C(=O)c4ccccc4C3=O)CC2)cc1`, the pKi in [2] is 5.00; in [4], 6.67.
For `COc1ccccc1N1CCN(CCCCNC(=O)C(C)(C)C)CC1`, the inhibition constant (Ki) in [2] amounted to 74 nM. Also, in test [4], the pKi was 9.00. Besides, the Selectivity in [6] was found to be 74.
Compound `O=C(NCCCCN1CCN(c2cccc3ccccc23)CC1)C12C[C@H]3C[C@@H](C1)C[C@@H](C2)C3` registered a Ki in test [2] of 109 nM. In test [4], this compound gave a pKi of 9.15. In addition, the Selectivity in test [6] was 156.
For `COc1ccccc1N1CCN(CCCCNC(=O)CCCc2ccccc2)CC1`, the Ki in test [2] amounted to 84 nM. The Selectivity in test [6] is 7.

For orientation: Ki means a measure of affinity in units of concentration, obtained from inhibition or displacement. A word on the pKi: it is the Ki on a negative log10 scale, so that one unit is a factor of ten. Read a high pKi as a low Ki.
